Measurements from ChEMBL document CHEMBL1629691, “Intrapulmonary pharmacokinetics and pharmacodynamics of micafungin in adult lung transplant patients” (Antimicrob Agents Chemother, 2010).
Numbered stars: 1 amine (or outer) side, 2 acyl side, 3 side chain; on linkers, the order of the positions; unused ones are H or OH. Bridge positions count the residues as written; N and C are the ends. Square brackets hold non-standard residues; d marks the D form. Peptide text beside a SMILES is read from it. * marks the point of attachment. hTyr(3S-OH,4S-OH,3'-OSO3H) = N[C@H](C(=O)O)[C@H](O)[C@@H](O)c1ccc(O)c(OS(=O)(=O)O)c1; Orn(4R-OH,5R-OH) = O=C([C@H](C[C@@H](O)[C@@H](O)N[*:3])N[*:1])[*:2]; Pro(3S-OH,4S-Me) = C[C@H]1CN[C@H](C(=O)O)[C@H]1O; X1 = CCCCCOc1ccc(-c2cc(-c3ccc(C(=O)*)cc3)no2)cc1; Gln(3R-OH) = NC(=O)C[C@@H](O)[C@H](N)C(=O)O; Hyp = O=C(O)[C@@H]1C[C@@H](O)CN1

Key:
[1] = Drug level in lung transplant recipient invasive aspergillosis patient plasma at 150 mg, iv QD for 4 consecutive days measured after 8 hrs post last dose by HPLC; assay type: ADME, organism-based; conditions: human, read-out: Drug uptake
Outline: (§1)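 150-mg IV micafungin, then bronchoscopy with BAL (20-ml saline aliquots) at the stated time after the dose. Blood was drawn in heparin at the same time. The BAL fluid was spun at 400 × g for 5 min at 4°C; supernatant and cell pellet were frozen at −80°C. Micafungin was measured by solid-phase extraction and C8 HPLC with UV detection at 271.5 nm, using anidulafungin as internal standard.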

[2] = Drug level in lung transplant recipient invasive aspergillosis patient plasma at 150 mg, iv QD for 4 consecutive days measured after 18 hrs post last dose by HPLC; assay type: ADME, organism-based; conditions: human, read-out: Drug uptake; outline: as §1
[3] = Drug level in lung transplant recipient invasive aspergillosis patient plasma at 150 mg, iv QD for 4 consecutive days measured after 24 hrs post last dose by HPLC; assay type: ADME, organism-based; conditions: human, read-out: Drug uptake; outline: as §1
[4] = Drug level in epithelial lining fluid of lung transplant recipient invasive aspergillosis patient at 150 mg, iv QD for 4 consecutive days measured after 3 hrs post last dose by HPLC; assay type: ADME, organism-based; conditions: human, read-out: Drug uptake; outline: as §1
[5] = Drug level in epithelial lining fluid of lung transplant recipient invasive aspergillosis patient at 150 mg, iv QD for 4 consecutive days measured after 8 hrs post last dose by HPLC; assay type: ADME, organism-based; conditions: human, read-out: Drug uptake; outline: as §1
[6] = Drug level in lung transplant recipient invasive aspergillosis patient epithelial lining fluid at 150 mg, iv QD for 4 consecutive days measured after 18 hrs post last dose by HPLC; assay type: ADME, organism-based; conditions: human, read-out: Drug uptake; outline: as §1
[7] = Drug level in epithelial lining fluid of lung transplant recipient invasive aspergillosis patient at 150 mg, iv QD for 4 consecutive days measured after 24 hrs post last dose by HPLC; assay type: ADME, organism-based; conditions: human, read-out: Drug uptake; outline: as §1
[8] = Drug level in alveolar cells of lung transplant recipient invasive aspergillosis patient at 150 mg, iv QD for 4 consecutive days measured after 3 hrs post last dose by HPLC; assay type: ADME, organism-based, Pneumocyte; conditions: human, read-out: Drug uptake; outline: as §1
[9] = Drug level in alveolar cells of lung transplant recipient invasive aspergillosis patient at 150 mg, iv QD for 4 consecutive days measured after 8 hrs post last dose by HPLC; assay type: ADME, organism-based, Pneumocyte; conditions: human, read-out: Drug uptake; outline: as §1
[10] = Drug level in alveolar cells of lung transplant recipient invasive aspergillosis patient at 150 mg, iv QD for 4 consecutive days measured after 18 hrs post last dose by HPLC; assay type: ADME, organism-based, Pneumocyte; conditions: human, read-out: Drug uptake; outline: as §1
[11] = Drug level in alveolar cells of lung transplant recipient invasive aspergillosis patient at 150 mg, iv QD for 4 consecutive days measured after 24 hrs post last dose by HPLC; assay type: ADME, organism-based, Pneumocyte; conditions: human, read-out: Drug uptake; outline: as §1
[12] = Ratio of drug level in epithelial lining fluid to plasma in lung transplant recipient invasive aspergillosis patient at 150 mg, iv QD for 4 consecutive days measured after 3 hrs post last dose; assay type: ADME, organism-based; conditions: human
[13] = Ratio of drug level in epithelial lining fluid to plasma in lung transplant recipient invasive aspergillosis patient at 150 mg, iv QD for 4 consecutive days measured after 8 hrs post last dose; assay type: ADME, organism-based; conditions: human
[14] = Ratio of drug level in epithelial lining fluid to plasma in lung transplant recipient invasive aspergillosis patient at 150 mg, iv QD for 4 consecutive days measured after 18 hrs post last dose; assay type: ADME, organism-based; conditions: human
[15] = Ratio of drug level in epithelial lining fluid to plasma in lung transplant recipient invasive aspergillosis patient at 150 mg, iv QD for 4 consecutive days measured after 24 hrs post last dose; assay type: ADME, organism-based; conditions: human
[16] = Ratio of drug level in alveolar cell to plasma of lung transplant recipient invasive aspergillosis patient at 150 mg, iv QD for 4 consecutive days measured after 3 hrs post last dose; assay type: ADME, organism-based, Pneumocyte; conditions: human, alveolar cells / plasma
[17] = Ratio of drug level in alveolar cell to plasma of lung transplant recipient invasive aspergillosis patient at 150 mg, iv QD for 4 consecutive days measured after 8 hrs post last dose; assay type: ADME, organism-based, Pneumocyte; conditions: human, alveolar cells / plasma
[18] = Ratio of drug level in alveolar cell to plasma of lung transplant recipient invasive aspergillosis patient at 150 mg, iv QD for 4 consecutive days measured after 18 hrs post last dose; assay type: ADME, organism-based, Pneumocyte; conditions: human, alveolar cells / plasma
[19] = Ratio of drug level in alveolar cell to plasma of lung transplant recipient invasive aspergillosis patient at 150 mg, iv QD for 4 consecutive days measured after 24 hrs post last dose; assay type: ADME, organism-based, Pneumocyte; conditions: human, alveolar cells / plasma
[20] = Cmax in lung transplant recipient invasive aspergillosis patient plasma at 150 mg, iv QD for 4 consecutive days by HPLC; assay type: ADME, organism-based; parameters: dose 150 mg, route intravenous; conditions: human
Outline: (§2)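 150-mg IV dose; BAL at 3, 5, 8, 18 or 24 h after the dose, about 4 subjects per time group. Plasma, ELF and alveolar cell drug was measured by reversed-phase HPLC with UV detection. Values were averaged per time point. Cmax is the highest mean over the five groups; Tmax is the mean dose-to-BAL time of that group.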

[21] = Cmax in epithelial lining fluid of lung transplant recipient invasive aspergillosis patient at 150 mg, iv QD for 4 consecutive days by HPLC; assay type: ADME, organism-based; parameters: dose 150 mg, route intravenous; conditions: human; outline: as §2
[22] = Cmax in alveolar cells of lung transplant recipient invasive aspergillosis patient at 150 mg, iv QD for 4 consecutive days by HPLC; assay type: ADME, organism-based, Pneumocyte; parameters: dose 150 mg, route intravenous; conditions: human; outline: as §2
[23] = Tmax in lung transplant recipient invasive aspergillosis patient plasma at 150 mg, iv QD for 4 consecutive days by HPLC; assay type: ADME, organism-based; conditions: human; outline: as §2
[24] = Tmax in epithelial lining fluid of lung transplant recipient invasive aspergillosis patient at 150 mg, iv QD for 4 consecutive days by HPLC; assay type: ADME, organism-based; conditions: human; outline: as §2
[25] = Tmax in alveolar cells of lung transplant recipient invasive aspergillosis patient at 150 mg, iv QD for 4 consecutive days by HPLC; assay type: ADME, organism-based, Pneumocyte; conditions: human; outline: as §2

CCCCCOc1ccc(-c2cc(-c3ccc(C(=O)N[C@H]4C[C@@H](O)[C@@H](O)NC(=O)[C@@H]5[C@@H](O)[C@@H](C)CN5C(=O)[C@H]([C@H](O)CC(N)=O)NC(=O)[C@H]([C@H](O)[C@@H](O)c5ccc(O)c(OS(=O)(=O)O)c5)NC(=O)[C@@H]5C[C@@H](O)CN5C(=O)[C@H]([C@@H](C)O)NC4=O)cc3)no2)cc1 [MICAFUNGIN] (X1-[Orn(4R-OH,5R-OH)]T[Hyp][hTyr(3S-OH,4S-OH,3'-OSO3H)][Gln(3R-OH)][Pro(3S-OH,4S-Me)]; lactam 1-C)
concentration at 8 h [1]: 3.93 µg/mL | concentration at 18 h [2]: 2.38 µg/mL | concentration at 24 h [3]: 1.57 µg/mL | concentration at 3 h [4]: 0.04 µg/mL | concentration at 8 h [5]: 0.05 µg/mL | concentration at 18 h [6]: 0.08 µg/mL | concentration at 24 h [7]: 1.38 µg/mL | concentration at 3 h [8]: 7.17 µg/mL | concentration at 8 h [9]: 4.86 µg/mL | concentration at 18 h [10]: 17.4 µg/mL | concentration at 24 h [11]: 9.99 µg/mL | Kp at 3 h [12]: 0.01 | Kp at 8 h [13]: 0.01 | Kp at 18 h [14]: 0.04 | Kp at 24 h [15]: 1.1 | Kp at 3 h [16]: 1.53 | Kp at 8 h [17]: 1.23 | Kp at 18 h [18]: 7.62 | Kp at 24 h [19]: 6.22 | Cmax [20]: 4.93 µg/mL | Cmax [21]: 1.38 µg/mL | Cmax [22]: 17.4 µg/mL | Tmax [23]: 4 h | Tmax [24]: 24.2 h | Tmax [25]: 17.9 h
